Measurements as given in ChEMBL document CHEMBL5390247, “Aryl azoles based scaffolds for disrupting tumor microenvironment” (Bioorg Med Chem, 2023).
pIC50: −log10 of the molar value. Active and inactive are the calls of the source. The rule behind the calls is not given here.

Tests used:
[1] = Toxicity against interferon gamma-stimulated human THP-1 monocyte cells co-cultured with human HT-29 cells assessed as reduction in cell viability at 100 uM incubated for 48 hrs by flow cytometry analysis; format: cell-based; conditions: thp-1, 48 h
Procedure, shortened: (§1)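 HT-29 cells at 10^5/well seeded and grown 24 h. Medium then replaced with medium containing IFN-γ (10 ng/ml), 5 × 10^5 THP-1 cells/well and compound at 100 µM; DMSO used as control. After 48 h, THP-1 cells collected from supernatant and cancer cells by trypsinisation. Both fixed in 4% paraformaldehyde and counted by flow cytometry relative to control.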

HT-29 [2] = experiment: Antiproliferative activity against human HT-29 cells assessed as relative PD-L1 protein expression in membrane at 100 uM incubated for 48 hrs by flow cytometry analysis relative to control; format: functional
HT-29 [3] = experiment: Antiproliferative activity against human HT-29 cells assessed as relative PD-L1 protein expression in whole cell at 100 uM incubated for 48 hrs by flow cytometry analysis relative to control; format: functional
HT-29 [4] = experiment: Antiproliferative activity against human HT-29 cells assessed as relative c-Myc protein expression at 100 uM incubated for 48 hrs by flow cytometry analysis relative to control; format: functional
HT-29 [5] = experiment: Antiproliferative activity against human HT-29 cells assessed as relative VEGFR-2 protein expression in membrane at 100 uM incubated for 48 hrs by flow cytometry analysis relative to control; format: functional
HT-29 [6] = experiment: Antiproliferative activity against human HT-29 cells assessed as relative VEGFR-2 protein expression in whole cell at 100 uM incubated for 48 hrs by flow cytometry analysis relative to control; format: functional
HT-29 [7] = experiment: Immunomodulatory activity in human HT-29 cells co-cultured with interferon gamma-stimulated THP-1 cells assessed as cell viability at 100 uM incubated for 48 hrs by flow cytometry analysis relative to control; format: functional; conditions: read-out: Activity; procedure, shortened: as §1
HT-29 [8] = experiment: Immunomodulatory activity in human HT-29 cells co-cultured with interferon gamma-stimulated THP-1 cells assessed as inhibition of cell growth at 100 uM incubated for 48 hrs by flow cytometry analysis relative to control; format: functional; procedure, shortened: as §1
HT-29 [9] = experiment: Immunomodulatory activity in human HT-29 cells co-cultured with interferon gamma-stimulated THP-1 cells assessed as relative PD-L1 protein expression in membrane at 100 uM incubated for 48 hrs by flow cytometry analysis relative to control; format: functional
HMEC-1 [10] = experiment: Antiangiogenic activity in HMEC-1 cells assessed as inhibition of endothelial microtubes formation at 100 uM incubated for 24 hrs by matrigel based imaging analysis; format: functional, cell-based; conditions: Homo sapiens
Procedure, shortened: (§2)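 HMEC-1 cells at 2 × 10^4 cells/well seeded on Matrigel (10 mg/mL, gelled 30 min at 37 °C) in EGM-2MV medium with SingleQuots, allowed to attach 30 min at 37 °C. Compounds then added in medium; after 24 h at 37 °C, microtube formation/destruction evaluated from pictures.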

HMEC-1 [11] = experiment: Antiangiogenic activity in HMEC-1 cells assessed as inhibition of endothelial microtubes formation at <75 uM incubated for 24 hrs by matrigel based imaging analysis; format: functional, cell-based; conditions: Homo sapiens; procedure, shortened: as §2
HEK293 [12] = experiment: Anti-vasculogenic activity against HEK293 cells assessed as disruption of tube-like structures at 100 uM incubated for 24 hrs by Matrigel based imaging analysis; format: functional, cell-based; conditions: Homo sapiens
Procedure, shortened: (§3)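 HEK-293 cells seeded at 5 × 10^4 cells/well on Matrigel (pre-incubated with medium 24 h at 37 °C), grown 24 h at 37 °C until tube-like structures form; compounds then added in medium and incubated a further 24 h at 37 °C. Disruption of preformed tube-like structures assessed by imaging.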

HEK293 [13] = experiment: Anti-vasculogenic activity against HEK293 cells assessed as disruption of tube-like structures at <75 uM incubated for 24 hrs by Matrigel based imaging analysis; format: functional, cell-based; conditions: Homo sapiens; procedure, shortened: as §3
HT-29 [14] = experiment: Immunomodulatory activity in human HT-29 cells co-cultured with interferon gamma-stimulated THP-1 cells assessed as inhibition of CD-47 protein expression at 100 uM incubated for 48 hrs by flow cytometry analysis relative to control; format: functional
HT-29 [15] = experiment: Immunomodulatory activity in human HT-29 cells co-cultured with interferon gamma-stimulated THP-1 cells assessed as inhibition of PD-L1 protein expression in cell surface at 100 uM incubated for 48 hrs by flow cytometry analysis relative to control; format: functional
HT-29 [16] = experiment: Antiproliferative activity against human HT-29 cells assessed as reduction in IL-6 secretion at 100 uM incubated for 48 hrs by ELISA assay; format: functional, cell-based
Procedure, shortened: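 HT-29 monocultures at 10^5 cells/well treated 48 h with compound at 100 µM in 500 µL growth medium. Media collected and secreted IL-6 measured with a human IL-6 ELISA kit.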

HT-29 [17] = experiment: Immunomodulatory activity in human HT-29 cells co-cultured with interferon gamma-stimulated THP-1 cells assessed as relative CD-47 protein expression in membrane at 100 uM incubated for 48 hrs by flow cytometry analysis relative to control; format: functional
HT-29 [18] = experiment: Immunomodulatory activity in human HT-29 cells co-cultured with interferon gamma-stimulated THP-1 cells assessed as IL-6 level at 100 uM incubated for 48 hrs by ELISA analysis (reference value: 192 +/- 16 pg/ml); format: functional
Procedure, shortened: (§4)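 HT-29 cells co-cultured with IFN-γ (10 ng/ml)-stimulated THP-1 cells and treated 48 h with compound at 100 µM. Culture media collected and IL-6 measured by human IL-6 ELISA, in pg/mL and as % of control. Mean of three experiments.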

HT-29 [19] = experiment: Immunomodulatory activity in human HT-29 cells co-cultured with interferon gamma-stimulated THP-1 cells assessed as relative IL-6 level at 100 uM incubated for 48 hrs by ELISA analysis relative to control; format: functional; procedure, shortened: as §4
HT-29 [20] = experiment: Immunomodulatory activity in human HT-29 cells co-cultured with interferon gamma-stimulated THP-1 cells assessed as inhibition of IL-6 secretion at 100 uM incubated for 48 hrs by ELISA analysis relative to control; format: functional; procedure, shortened: as §4
HT-29 [21] = experiment: Antiproliferative activity against human HT-29 cells assessed as reduction in cell viability incubated for 48 hrs by MTT assay; format: functional, cell-based; conditions: HT-29, 48 h
Procedure, shortened: (§5)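 MTT dye-reduction assay. Cells at 5 × 10^3/well in DMEM with 10% FBS, treated with serial dilutions of compound (DMSO stocks) for 2 days at 37 °C, 5% CO2. MTT added for a further 3 h, formazan dissolved in DMSO, absorbance read at 550 nm. Viability expressed as % of untreated cells; IC50 determined graphically from three independent experiments.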

A549 = experiment: Antiproliferative activity against human A549 cells assessed as reduction in cell viability incubated for 48 hrs by MTT assay; format: functional, cell-based; conditions: A549, 48 h; procedure, shortened: as §5
MCF7 = experiment: Antiproliferative activity against human MCF7 cells assessed as reduction in cell viability incubated for 48 hrs by MTT assay; format: functional, cell-based; conditions: MCF7, 48 h; procedure, shortened: as §5
[22] = Cytotoxicity against HEK293 cells assessed as reduction in cell viability incubated for 48 hrs by MTT assay; format: toxicity, cell-based; conditions: human; procedure, shortened: as §5
HT-29 [23] = experiment: Immunomodulatory activity in human HT-29 cells co-cultured with interferon gamma-stimulated THP-1 cells assessed as reduction in IL-6 level at 100 uM incubated for 48 hrs by ELISA analysis relative to control; format: functional; design: scale not given: the % may be the effect or the level left; procedure, shortened: as §4

Row | SMILES | Activity [1] | Activity (HT-29 [2]) | Activity (HT-29 [3]) | Activity (HT-29 [4]) | Activity (HT-29 [5]) | Activity (HT-29 [6]) | viability at 100 µM (HT-29 [7]) | inhibition at 100 µM (HT-29 [8]) | Activity (HT-29 [9]) | Activity (HMEC-1 [10]) | Activity (HMEC-1 [11]) | Activity (HEK293 [12]) | Activity (HEK293 [13]) | inhibition at 100 µM (HT-29 [14]) | inhibition at 100 µM (HT-29 [15]) | Activity (HT-29 [16]) | Activity (HT-29 [17]) | Activity (HT-29 [18]) | Activity (HT-29 [19]) | inhibition at 100 µM (HT-29 [20]) | other results
1 | Nc1cccc(-c2nnn(Cc3cccc(Br)c3)n2)c1 | Non-Toxic | 66% | >100% | 83% | >100% | >100% | 19% | > 70% | 64% | Active | inactive | Active | inactive | > 30% | 70% | – | – | – | – | – | –
2 | Nc1cccc(-c2cn(Cc3cccc(Cl)c3)nn2)c1 | Non-Toxic | – | – | – | – | – | 8% | > 90% | 122% | – | – | – | – | – | – | inactive | 96% | 38 pg/mL | 20% | > 80% | –
3 | Nc1cccc(-c2cn(Cc3ccccc3Cl)nn2)c1 | Non-Toxic | – | – | – | – | – | 51% | – | 116% | – | – | – | – | – | – | inactive | 91% | 12 pg/mL | 6% | > 80% | –
4 | Nc1cccc(-c2nnn(Cc3ccccc3Br)n2)c1 | Non-Toxic | 64% | >100% | 90% | >100% | 92% | 23% | > 70% | 65% | Active | inactive | Active | inactive | > 30% | 70% | – | – | – | – | – | –
5 | Nc1cccc(-c2nnn(Cc3ccc(Br)cc3)n2)c1 | Non-Toxic | 92% | >100% | 76% | >100% | >100% | 6% | > 90% | 70% | Active | inactive | Active | inactive | > 30% | 70% | inactive | 60% | 5 pg/mL | 3% | – | pIC50 (HT-29 [21]): < 4.00; pIC50 (A549): < 4.00; pIC50 (MCF7): 4.36; IC50 at 48 h [22]: > 100 µM; Activity (HT-29 [23]): >95%
